{
  "source": "the RNAGym collection of RNA variant scans (doi:10.1126/science.aae0568)",
  "parents": {"B1": {"name": "tRNA (parent)", "chain": "GUUCCGUUGGCGUAAUGGUAACGCGUCUCCCUCCUAAGGAGAAGACUGCGGGUUCGAGUCCCGUACGGAACG"}},
  "note": "Variants at the floor of the assay were thinned out.",
  "data": [
    {"variants_of": "B1", "assay": "yeast fitness relative to wild type (ratio to wild type); higher = fitter; tRNA-Arg(CCU), competitive growth, 37 C, YPD", "procedure,_shortened": "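A pool of Saccharomyces cerevisiae strains, each with a tRNA-Arg(CCU) gene variant at the native genomic locus, was competed in YPD at 37°C for 24 hours across six parallel replicates. The variants had been chemically synthesised at a 3% per-site mutation rate over 69 sites, and gene amplicons before and after competition were read by 100-nucleotide paired-end sequencing. Darwinian fitness relative to wild type rested on changes in genotype frequencies. Genotypes required ≥ 100 starting reads, and estimates < 0.5 were set to 0.5.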", "values": [
      {"variant": "GUUCCGUUGGCGUAAUGGUAAUGCGUUUCCCUCCUAAGGAGAAGACUGCGGGUUCGAGUCCCGUACGGACCG", "note": "[C22U C27U A70C]", "yeast fitness": 0.599},
      {"variant": "GUUCCGUUGGCGUAAUGGUAAUGUGUCUCCCUUCUAAGGUGAAGACUGCGGGUUCGAGUCCCGUACGGAACG", "note": "[C22U C24U C33U A40U]", "yeast fitness": "≤ 0.5"},
      {"variant": "GUUCCGUUGGCGUAAUGGUAAUGCGUCUACCUCCUAAGGAGAAGACUGCGGGUUCGAGUCCCGUACGACACG", "note": "[C22U C29A G68A A69C]", "yeast fitness": 0.55},
      {"variant": "GUUCCGUUGGCGUAAUGGUAAUGUGUCUCCCUCCUAAGGAGAAGACUGCGGGUUCGACUCCCGUCCGGAACG", "note": "[C22U C24U G58C A65C]", "yeast fitness": "≤ 0.5"},
      {"variant": "GUUCCGUUGGCGUAAUGGUAAUGCGUCUACCUCCUAAGGAGAAGACCGCGGGUUCGAGUCCCGUACGACACG", "note": "[C22U C29A U47C G68A A69C]", "yeast fitness": "≤ 0.5"},
      {"variant": "GUUCCGUUGGCGUAAUGGUAAUGCGUCUCCCUCCUAAGGAGAAGACUGCGGGUUCGAGUCCCGUUCGGAUCG", "note": "[C22U A65U A70U]", "yeast fitness": 0.628},
      {"variant": "GUUCCGUUGGCGUAAUGGUAAUGCGUUUCCCUCCUAAGGAGAAGACUGCGGGUUCGUGUCGCGUACGGAACG", "note": "[C22U C27U A57U C61G]", "yeast fitness": 0.574},
      {"variant": "GUUCCGUUGGCGUAAUGGUAAUGCGUGGCCCGCCUAAGGAGAAGGCUGCGGGUUCGAGUCCCGUACGGAACG", "note": "[C22U C27G U28G U32G A45G]", "yeast fitness": "≤ 0.5"},
      {"variant": "GUUCCGUUGGCGUAAUGGUAAUGUGUCUCCCUGCUAAGGAGAAGACUGCGGGUUCGAGUCCCGUACGGAACG", "note": "[C22U C24U C33G]", "yeast fitness": 0.502},
      {"variant": "GUUCCGUUGGCGUAAUGGUAAUGGGUCUCCCUCCCAAGGAGAAGACUGCGGGUUCCAGUCCCGAACGGAACG", "note": "[C22U C24G U35C G56C U64A]", "yeast fitness": "≤ 0.5"},
      {"variant": "GUUCCGUUGGCGUAAUGGUAAUGCGUAUCCCUCCUAAGGAGAAGACUGCGGGUUCGAAUCCCGUACGGAACG", "note": "[C22U C27A G58A]", "yeast fitness": 0.568},
      {"variant": "GUUCCGUUGGCGUAAUGGUAAUGGGUCUCCCUCCUAAGGAGAAGACUGCGGGUUUGAGUCCCGUACGGAACG", "note": "[C22U C24G C55U]", "yeast fitness": "≤ 0.5"},
      {"variant": "GUUCCGUUGGCGUAAUGGUAAUGCGUGUCCCUCCUAGGGAGCAGACUGCGGGUUCGAGUCCCGUACGGAACG", "note": "[C22U C27G A37G A42C]", "yeast fitness": "≤ 0.5"},
      {"variant": "GUUCCGUUGGCGUAAUGGUAAUGCGUUUCCCUGCUAAGGAGAACACUGCGGGUUCGAGUCCCGUUCGGAACG", "note": "[C22U C27U C33G G44C A65U]", "yeast fitness": 0.574},
      {"variant": "GUUCCGUUGGCGUAAUGGUAAUGCGUCUCCCUCCUAAGGAGAAGACUGCGGGUUCGGGUCCCGUACGGAACG", "note": "[C22U A57G]", "yeast fitness": 0.775},
      {"variant": "GUUCCGUUGGCGUAAUGGUAAUGCGUCUCCCUCCUAAGGAGAAGACUGCGGGUUCGCGUCCCGUACGGAACG", "note": "[C22U A57C]", "yeast fitness": 0.661},
      {"variant": "GUUCCGUUGGCGUAAUGGUAAUGCGUCUCCCUCCUAAGGAGAAGACUGCGGGUUCGUGUCCCGUACGGAACG", "note": "[C22U A57U]", "yeast fitness": 0.617},
      {"variant": "GUUCCGUUGGCGUAAUGGUAAUGCGUCUACCUCCUGAGGAGAAGUCUGCGGGUUCGAGUCCCGUACGGAACG", "note": "[C22U C29A A36G A45U]", "yeast fitness": "≤ 0.5"},
      {"variant": "GUUCCGUUGGCGUAAUGGUAAUGCGUCUCCCUCCUAAGGAGAAGACUGCGGGUUCGAGUCCCGUACGGAGCG", "note": "[C22U A70G]", "yeast fitness": 0.784},
      {"variant": "GUUCCGUUGGCGUAAUGGUAAUGCGUCUCCCUCCUAAGGAGAAGCCUGCAGGUUCGAGUCCCGUACCGCACG", "note": "[C22U A45C G50A G67C A69C]", "yeast fitness": "≤ 0.5"},
      {"variant": "GUUCCGUUGGCGUAAUGGUAAUGCGUCUCCCUCCUAAGGAGAAGUCUGCGGCUUCGUGUCCCGUACGGAACG", "note": "[C22U A45U G52C A57U]", "yeast fitness": "≤ 0.5"},
      {"variant": "GUUCCGUUGGCGUAAUGGUAAUGAGUUUCCCUCCUAAGGAGAAGACUGCGGGUUCGAGUCCCGUACGGAACG", "note": "[C22U C24A C27U]", "yeast fitness": "≤ 0.5"},
      {"variant": "GUUCCGUUGGCGUAAUGGUAAUGGGUCUCCCUCCUAAGGAGAAGACUGGGGGUUCAAGUCCCGUACGGAACG", "note": "[C22U C24G C49G G56A]", "yeast fitness": "≤ 0.5"},
      {"variant": "GUUCCGUUGGCGUAAUGGUAAUGCGUCUCCCUCCUAAGGAGAUGACUGCGGGUUGGAGUCCCGUACGGAACG", "note": "[C22U A43U C55G]", "yeast fitness": 0.595},
      {"variant": "GUUCCGUUGGCGUAAUGGUAAUGUGACUCCCUCCUAAGGAGAAGACCGCGGGUUCGAGUCCCGUACGGAACG", "note": "[C22U C24U U26A U47C]", "yeast fitness": "≤ 0.5"},
      {"variant": "GUUCCGUUGGCGUAAUGGUAAUGCGUCUCCCUCCUAAGGAGAUGACUGCGGGUUCGAGUCCCGUACGGAACG", "note": "[C22U A43U]", "yeast fitness": 0.788},
      {"variant": "GUUCCGUUGGCGUAAUGGUAAUGCGUCUCCCUCCUAAGGAGAGGACUGCGGGUUCGAGUCCCGUACGGAACG", "note": "[C22U A43G]", "yeast fitness": 0.835},
      {"variant": "GUUCCGUUGGCGUAAUGGUAAUGCGUAUCCCUCCUAAGGAGAAGAAUGCGGGUUCGAGUCCCGUACGGAACG", "note": "[C22U C27A C46A]", "yeast fitness": 0.66},
      {"variant": "GUUCCGUUGGCGUAAUGGUAAUGCGUUUCCCUCCUAAGGAGAAGACUGCGGGUUAGUGUCGCGUACGGAACG", "note": "[C22U C27U C55A A57U C61G]", "yeast fitness": "≤ 0.5"},
      {"variant": "GUUCCGUUGGCGUAAUGGUAAUGCGUUUCCCACCUAAGGAGAAGACUGCGGGUUCGAGUCCCGUAUCGAACG", "note": "[C22U C27U U32A C66U G67C]", "yeast fitness": "≤ 0.5"},
      {"variant": "GUUCCGUUGGCGUAAUGGUAAUGUGUCUCCCUCCUAAGGAGAAGGCUGCGGGUUCCAGUCCCGUACGGAACG", "note": "[C22U C24U A45G G56C]", "yeast fitness": "≤ 0.5"},
      {"variant": "GUUCCGUUGGCGUAAUGGUAAUGAGUCGCCCUCCUAAGGAGAAGACUGCGGGUUCGAGUCCCGUACGGAACG", "note": "[C22U C24A U28G]", "yeast fitness": 0.542},
      {"variant": "GUUCCGUUGGCGUAAUGGUAAUGCGUCUCCCUCCUAAGGAGAAGACUGCGGGUUCGAGUCCCGUACGGUACG", "note": "[C22U A69U]", "yeast fitness": 0.799},
      {"variant": "GUUCCGUUGGCGUAAUGGUAAUGGGUCUCGCUCCUAAGGUGAAGACUGCGGGUUCGAGUCCCGUACGGAACG", "note": "[C22U C24G C30G A40U]", "yeast fitness": "≤ 0.5"},
      {"variant": "GUUCCGUUGGCGUAAUGGUAAUGCGUUUCCCUCCUAAGGAGAAGACUGCGGGUUCGAGUCCCGUACGGAACG", "note": "[C22U C27U]", "yeast fitness": 0.713},
      {"variant": "GUUCCGUUGGCGUAAUGGUAAUGCGUGUCCCUCCUAAGGAGAAGACUGCGGGUUCGAGUCCCGUACGGAACG", "note": "[C22U C27G]", "yeast fitness": 0.721},
      {"variant": "GUUCCGUUGGCGUAAUGGUAAUGCGUGUCCCUCCUAAGGAGAAGACUGCGGGUUCGAGUCCCGUACGGUACG", "note": "[C22U C27G A69U]", "yeast fitness": 0.508},
      {"variant": "GUUCCGUUGGCGUAAUGGUAAUGAGUCUCCCUCCUAAGGAGUAGACUGUGGGUUCGAGUCUCGUACGGAACG", "note": "[C22U C24A A42U C49U C61U]", "yeast fitness": "≤ 0.5"}
    ]}
  ]
}
